Screening results: PubChem BioAssay, several laboratories
Hits are enriched below; roughly 3.8% of the tested compounds scored in any of these assays.
MPTP block: mitochondrial permeability transition pore inhibitors, primary screen, biochemical, isolated mouse mitochondria, absorbance; Ca2+ swelling absorbance, 30 min; inhibition, % at 10 µM; actives 1.4% (n = 360,000);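 active means inhibition of 50% or more, scaled per plate between neutral and stimulator controls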
B2AR ag: beta2AR agonists driving receptor internalization, primary screen, cell-based, FAP fluorogen, flow cytometry | Am2.2-beta2AR cells | response, % (test concentration not listed) | actives 0.43% (n = 340,000);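 active means response above a set limit, near 3 SD of response in nonfluorescent compounds, cut at about 42% in these data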
Target sequence (P07550 whole entry, looked up): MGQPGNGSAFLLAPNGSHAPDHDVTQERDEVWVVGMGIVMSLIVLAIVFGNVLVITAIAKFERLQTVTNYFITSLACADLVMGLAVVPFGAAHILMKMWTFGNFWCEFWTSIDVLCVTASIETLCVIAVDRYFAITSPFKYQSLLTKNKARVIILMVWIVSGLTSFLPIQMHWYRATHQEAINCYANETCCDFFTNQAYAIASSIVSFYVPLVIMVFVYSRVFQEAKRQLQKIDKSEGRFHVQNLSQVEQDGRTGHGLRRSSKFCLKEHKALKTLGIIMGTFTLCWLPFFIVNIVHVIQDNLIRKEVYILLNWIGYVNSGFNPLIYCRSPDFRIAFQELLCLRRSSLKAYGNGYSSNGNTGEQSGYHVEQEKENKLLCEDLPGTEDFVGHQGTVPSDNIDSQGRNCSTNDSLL
rCAG binder: binders of r(CAG) RNA repeats, primary screen, biochemical, fluorescence; r(CAG) RNA repeat, TO-PRO-1 dye displacement fluorescence; inhibition, % at 3 µM; actives 1.3% (n = 370,000);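 active means inhibition above the plate cutoff, the mean of all test compounds on that plate plus 3 SD, cut at about 35% in these data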;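 further: higher means more dye released from RNA so lower well fluorescence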
Exocytosis inh: LAMP-1 surface exposure blockers, TALL-104 cells – cell-based, flow cytometry, MLPCN library, primary screen; TALL-104 LAMP-1 surface exposure; cells stimulated with thapsigargin and PMA; inhibition, % at 10 µM; actives 0.66% (n = 360,000); AID 651702, 2012;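 active means inhibition above about 55%, limit read from the data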
V-ATPase pHluor: regulators of yeast V-ATPase proton pumping, primary screen, pHLuorin cytosolic pH fluorescence; S. cerevisiae; response, % at 10 µM; actives 0.37% (n = 350,000); AID 504577, 2011; in the data active means response mostly above about 7.3%, no sharp cut-off; inactive means mostly below about 5.4%; further: actives read high
T cell HTS: modulators of CD8 T cell-vesicle binding, primary screen, mouse 2C CD8+ T cells, flow cytometry; 2C CD8+ T cell-vesicle binding; hits give low values; response (vesicle binding), % at 7 µM; actives 0.068% (n = 330,000); AID 2052, 2009;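 active means response, share of CD8 T cells binding vesicles, and their 90th percentile fluorescence all below set limits, cut at about 80% in these data, passing the limit was not always enough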;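 further: values below 100% mean blocked vesicle binding to the CD8+ T cells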
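Material: murine 2C transgenic CD8+ T lymphocytes / Also added: QL9-peptide-loaded Drosophila micro-vesicles bearing Ld, ICAM-1 and B7-1 / Schedule: binding step 1.5 h, 37 °C, antibody labelling 20 min, ice / Signal: flow cytometry, PE anti-B7-1 (FL2) versus Alexa647 anti-CD8 (FL8), PFA-fixed / Evaluation: percent CD8+ FL2 mean versus row control / Benchmarks: naked versus QL9-loaded vesicles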
Granule exo CP1: inhibitors of lytic granule exocytosis, confirmation, TALL-104 cells, flow cytometry, Cherry Pick01. shares compounds with Exocytosis inh. LAMP-1 externalization; stimulated with PMA plus thapsigargin. inhibition, % at 10 µM. actives 11% (n = 1,500). AID 651954, 2012; in the data active means inhibition above about 60%
Each line names hits and unclear results; the compound was inactive in the other large screens (follow-up assays come after a bar, where shown).

CCN(CC)CCn1c(=N)n(CC(=O)c2ccc(C)cc2)c2ccccc21	Exocytosis inh 56 | Granule exo CP1 inactive
COC(=O)c1cc(-c2ccc(C)o2)nc2ccccc12	none
Cc1ccc2c3c(cccc13)-c1ccccc1C2=O	Exocytosis inh 97 | Granule exo CP1 77
COc1ccc(C(C(=O)NCc2ccccc2)N(C(=O)c2snc(C(N)=O)c2N)c2ccccc2OC)cc1 (configuration not stated)	Exocytosis inh 65 | Granule exo CP1 inactive
CCOc1ccc2[nH]c3c(N4CCN(c5ccccn5)CC4)ncnc3c2c1	Exocytosis inh 88 | Granule exo CP1 inactive
Cc1oc(-c2ccccc2)cc1C(=O)NC1CCN(Cc2ccccc2)CC1	Exocytosis inh 67 | Granule exo CP1 inactive
O=C(c1cc(COc2c(F)cccc2F)on1)N1CCC(c2ccncc2)CC1	Exocytosis inh 86 | Granule exo CP1 inactive
COC(=O)c1ccc(CCc2cc(O)c(Br)cc2O)cc1	Exocytosis inh 98 (no result: T cell HTS) | Granule exo CP1 77
Cc1ccc(-n2c(SCC(=O)Nc3ccc4c(c3)OCCO4)nnc2-c2ccccn2)cc1	none (no result: MPTP block, B2AR ag, Exocytosis inh, V-ATPase pHluor, T cell HTS)
COc1ccc(CNCC(O)(c2ccccc2)c2ccccc2)cc1	none
CCOc1ccc(NC(=O)c2ccc(F)cc2F)cc1	Exocytosis inh 62 | Granule exo CP1 inactive
CCOC(=O)Cn1c(=O)oc2cc(S(=O)(=O)N(C)c3cccc(C)c3)ccc21	Exocytosis inh 62 | Granule exo CP1 inactive
O=C(c1cccc(F)c1)N1CCCC(c2nc(-c3cccs3)no2)C1 (configuration not stated)	none (no result: MPTP block, B2AR ag, Exocytosis inh, V-ATPase pHluor, T cell HTS)
Cc1ccc(OCCCC(=O)Nc2ccc(S(=O)(=O)Nc3ccccn3)cc2)cc1	none
CCCC1=Nc2cc(C(=O)N3CCN(c4ccccn4)CC3)ccc2Sc2ccc(C)cc21	Exocytosis inh 70 | Granule exo CP1 inactive
CC(NC(=O)C1CCN(S(=O)(=O)c2ccc(Br)s2)CC1)c1ccccc1 (configuration not stated)	Exocytosis inh 66 | Granule exo CP1 inactive
COC(=O)[C@]12C[C@H](CC(=O)N3CCC(c4ccccc4)CC3)C(=O)N(Cc3ccc(Cl)cc3Cl)C1=C[C@H](COCc1ccccc1)O[C@@H]2C	none (no result: MPTP block, B2AR ag, Exocytosis inh, V-ATPase pHluor, T cell HTS)
Cc1ccc(C(=O)NCc2ccc3c(c2)OCO3)o1	none
C[C@@H](CO)N(Cc1cn(Cc2ccccc2)nn1)S(=O)(=O)c1ccc(F)cc1Br	none (no result: MPTP block, B2AR ag, Exocytosis inh, V-ATPase pHluor, T cell HTS)
CCn1cc(CN2CCC(Oc3ccc(C(=O)N4CCCCC4)cc3)CC2)cn1	none
CCN(C(=O)Cn1c(=O)oc2cc(S(=O)(=O)N3CCCC3)ccc21)c1ccc(OC)cc1	none
CCCCCCn1cc(CN2CC=CS2(=O)=O)nn1	none (no result: MPTP block, B2AR ag, Exocytosis inh, V-ATPase pHluor, T cell HTS)
CN(C)c1ccc2nc3ccc(=[N+](C)C)cc-3sc2c1	none
Cc1ccc(-c2cc(C(=O)Nc3cccc(S(=O)(=O)N(C)C)c3)c3ccccc3n2)o1	Exocytosis inh 66 | Granule exo CP1 inactive
CC(=O)c1cccc(NC(=S)NCc2ccccc2)c1	none
O=C(Nc1cccc(C(F)(F)F)c1)c1cccnc1N1CCN(CCO)CC1	none
CCOC(=O)COc1ccccc1C(=O)c1cnn(-c2ccccc2)c1	Exocytosis inh 62 | Granule exo CP1 inactive
Cc1ccccc1NC(=O)[C@@H]1CC(=O)O[C@@H]1c1ccccc1	none (no result: MPTP block, B2AR ag, Exocytosis inh, V-ATPase pHluor, T cell HTS)
Cc1nc(C(=O)NCc2ccccc2)sc1C1(C)CC(c2cccc([N+](=O)[O-])c2)=NO1 (configuration not stated)	Exocytosis inh 59 | Granule exo CP1 inactive
CCOc1ccc(NC(=O)C2CCCN2S(=O)(=O)c2ccc(OCC)cc2)cc1 (configuration not stated)	Exocytosis inh 56 | Granule exo CP1 inactive
